Measured values published in ChEMBL document CHEMBL3856229, “Hybrid Antibiotic Overcomes Resistance in P. aeruginosa by Enhancing Outer Membrane Penetration and Reducing Efflux” (J Med Chem, 2016).
The source made the active and inactive calls. The rule behind the calls is not given here.

Key:
Pseudomonas aeruginosa [1] = test: Antibacterial activity against Pseudomonas aeruginosa PAO1 assessed as fractional inhibitory concentration index after 18 hrs in presence of vancomycin by checkerboard method; type: functional
In short: (§1)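 Checkerboard combinations of the hybrid with each partner antibiotic were tested against P. aeruginosa PAO1. Interaction is expressed as the fractional inhibitory concentration (FIC) index: ≤0.5 means synergy, 1–2 no interaction, ≥4 antagonism.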

Pseudomonas aeruginosa [2] = test: Antibacterial activity against multidrug-resistant/tobramycin-susceptible Pseudomonas aeruginosa isolate 79199; type: functional
[3] = Cytotoxicity against human DU145 cells assessed as reduction in cell viability after 48 hrs by MTS assay; type: toxicity, cell-based, DU-145
Pseudomonas aeruginosa [4] = test: Antibacterial activity against Pseudomonas aeruginosa PAO1 assessed as fractional inhibitory concentration index after 18 hrs in presence of gentamicin by checkerboard method; type: functional; in short: as §1
Pseudomonas aeruginosa [5] = test: Antibacterial activity against multidrug/extremely drug-resistant/colistin-susceptible Pseudomonas aeruginosa isolate 100036; type: functional
Pseudomonas aeruginosa [6] = test: Antibacterial activity against multidrug/extremely drug-resistant/colistin-susceptible Pseudomonas aeruginosa isolate 259-96918; type: functional
Pseudomonas aeruginosa [7] = test: Antimicrobial activity against Pseudomonas aeruginosa PAO1 assessed as cell membrane blebbing at 8 ug/ml after 3 to 4 hrs by uranyl acetate staining based transmission electron microscopy; type: functional
In short: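 PAO1 in Mueller-Hinton broth was exposed to 8 µg/mL at 37 °C (3 h in the legend, 4 h in the text). Untreated cells were the reference. Morphology was imaged by transmission electron microscopy at 75 kV.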

Staphylococcus aureus = test: Antibacterial activity against methicillin-resistant Staphylococcus aureus ATCC 33592 after 24 hrs by microtitre broth dilution method; type: functional; conditions: ATCC 33592, 24 h
Escherichia coli [8] = test: Antibacterial activity against fluoroquinolone resistant Escherichia coli isolate 87164 harboring beta-lactamase CTX-M-15/TEM-1; type: functional
Pseudomonas aeruginosa [9] = test: Potentiation of moxifloxacin induced antibacterial activity against multidrug/extremely drug-resistant Pseudomonas aeruginosa isolate PA262-101856 assessed as moxifloxacin MIC at <= […] ug/ml (reference value: […] to […] ug/ml); type: functional
Pseudomonas aeruginosa [10] = test: Potentiation of ciprofloxacin induced antibacterial activity against multidrug/extremely drug-resistant Pseudomonas aeruginosa isolate PA260-97103 assessed as ciprofloxacin MIC at <= […] ug/ml (reference value: […] to […] ug/ml); type: functional
Pseudomonas aeruginosa [11] = test: Potentiation of moxifloxacin induced antibacterial activity against multidrug/extremely drug-resistant Pseudomonas aeruginosa isolate PA260-97103 assessed as moxifloxacin MIC at <= […] ug/ml (reference value: […] to […] ug/ml); type: functional
Escherichia coli [12] = test: Antibacterial activity against Escherichia coli ATCC 25922 after 24 hrs by microtitre broth dilution method; type: functional; conditions: ATCC 25922, 24 h
Pseudomonas aeruginosa [13] = test: Antibacterial activity against multidrug/extremely drug-resistant Pseudomonas aeruginosa isolate PA260-97103 in presence of <= 4 ug/ml of moxifloxacin (reference value: 1 ug/ml); type: functional
Pseudomonas aeruginosa [14] = test: Antibacterial activity against multidrug/extremely drug-resistant/pandrug-resistant Pseudomonas aeruginosa isolate PA259-96918 in presence of <= 4 ug/ml of moxifloxacin (reference value: 2 ug/ml); type: functional
[15] = Selectivity ratio of MIC for Pseudomonas aeruginosa PAO1 to MIC for Pseudomonas aeruginosa PAO750; type: functional
In short: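 MICs were measured in PAO1 and in PAO750. PAO750 is a PAO1 derivative lacking the MexAB-OprM, MexCD-OprJ, MexEF-OprN, MexJK and MexXY efflux pumps and the outer membrane protein OpmH.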

Pseudomonas aeruginosa [16] = test: Potentiation of ciprofloxacin induced antibacterial activity against multidrug/extremely drug-resistant Pseudomonas aeruginosa isolate PA262-101856 assessed as ciprofloxacin MIC at <= […] ug/ml (reference value: […] to […] ug/ml); type: functional
Pseudomonas aeruginosa [17] = test: Antibacterial activity against multidrug/extremely drug-resistant/colistin-susceptible Pseudomonas aeruginosa isolate 264-104354; type: functional
Pseudomonas aeruginosa [18] = test: Antibacterial activity against multidrug/extremely drug-resistant Pseudomonas aeruginosa isolate PA259-96918 in presence of <= 4 ug/ml of ciprofloxacin (reference value: 2 ug/ml); type: functional
[19] = tested on: Staphylococcus epidermidis; test: Antibacterial activity against methicillin-susceptible Staphylococcus epidermidis isolate CANWARD-2008 81388 after 24 hrs by microtitre broth dilution method; type: functional; conditions: isolate CANWARD-2008 81388, 24 h
[20] = Inhibition of Pseudomonas aeruginosa DNA gyrase A assessed as inhibition of DNA supercoiling using PBR322 DNA as substrate after 30 mins by SYBR Gold staining based agarose gel electrophoresis
Escherichia coli [21] = test: Antibacterial activity against fluoroquinolone resistant Escherichia coli isolate N-10-1631 harboring beta-lactamase CTX-M-15/OXA-1; type: functional
Pseudomonas aeruginosa [22] = test: Potentiation of moxifloxacin induced antibacterial activity against multidrug/extremely drug-resistant Pseudomonas aeruginosa isolate PA264-104354 assessed as moxifloxacin MIC at <= […] ug/ml (reference value: […] to […] ug/ml); type: functional
Pseudomonas aeruginosa [23] = test: Antibacterial activity against multidrug/extremely drug-resistant Pseudomonas aeruginosa isolate PA262-101856 in presence of <= 4 ug/ml of ciprofloxacin (reference value: 4 ug/ml); type: functional
Pseudomonas aeruginosa [24] = test: Antibacterial activity against pandrug-resistant Pseudomonas aeruginosa isolate 101243; type: functional
Pseudomonas aeruginosa [25] = test: Antibacterial activity against Pseudomonas aeruginosa PAO1 assessed as fractional inhibitory concentration index after 18 hrs in presence of minocycline by checkerboard method; type: functional; in short: as §1
Pseudomonas aeruginosa [26] = test: Induction of outer membrane permeabilization in Pseudomonas aeruginosa PAO1 assessed as accumulation of propidium iodide at 8 ug/ml after 3 to 4 hrs by fluorescence microscopy; type: functional
In short: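 PAO1 cells were treated with 8 µg/mL for 3 h at 37 °C, then stained with the membrane-impermeable nucleic-acid dye propidium iodide. Fluorescence microscopy and DIC imaging were compared against untreated cells.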

Pseudomonas aeruginosa [27] = test: Potentiation of ciprofloxacin induced antibacterial activity against pandrug-resistant Pseudomonas aeruginosa isolate 91433 assessed as ciprofloxacin MIC at <= […] ug/ml (reference value: 4 to 8 ug/ml); type: functional
Pseudomonas aeruginosa [28] = test: Antibacterial activity against Pseudomonas aeruginosa PAO1 assessed as fractional inhibitory concentration index after 18 hrs in presence of moxifloxacin by checkerboard method; type: functional; in short: as §1
Pseudomonas aeruginosa [29] = test: Antibacterial activity against multidrug-resistant/tobramycin-susceptible Pseudomonas aeruginosa isolate 86141; type: functional
Pseudomonas aeruginosa [30] = test: Antibacterial activity against Pseudomonas aeruginosa PAO1 assessed as fractional inhibitory concentration index after 18 hrs in presence of tobramycin by checkerboard method; type: functional; in short: as §1
Pseudomonas aeruginosa [31] = test: Potentiation of ciprofloxacin induced antibacterial activity against multidrug/extremely drug-resistant Pseudomonas aeruginosa isolate PA259-96918 assessed as ciprofloxacin MIC at <= […] ug/ml (reference value: […] ug/ml); type: functional
[32] = Hemolytic activity in human erythrocytes at 1000 microg/ml after 30 mins by spectrometry; type: ADME, cell-based, Erythrocyte; conditions: read-out: Activity
Pseudomonas aeruginosa [33] = test: Antimotility activity against Pseudomonas aeruginosa PAO1 assessed as reduction in flagellum-dependent swimming motility after 20 hrs; type: functional
In short: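 Swim plates (0.3% agar, dried and set for 60 min) were inoculated with PAO1 at OD600 1.0, with or without 0.25 µg/mL test agent. Plates were imaged after 20 h at 37 °C.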

For COc1c(N2C[C@@H]3CCCN(CCCCCCCCCCCCO[C@@H]4[C@@H](O[C@H]5O[C@H](CO)[C@@H](O)[C@H](N)[C@H]5O)[C@H](N)C[C@H](N)[C@H]4O[C@H]4O[C@H](CN)[C@@H](O)C[C@H]4N)[C@@H]3C2)c(F)cc2c(=O)c(C(=O)O)cn(C3CC3)c12.Cl.Cl.Cl.Cl.Cl, the “fractional inhibitory concentration index (FICI)” value (Pseudomonas aeruginosa [1]) was 0.26, the MIC (Pseudomonas aeruginosa [2]) was 8 µg/mL and the CC50 at 48 h [3] was over 30 µM. The “fractional inhibitory concentration index (FICI)” value (Pseudomonas aeruginosa [4]) was 5, the MIC (Pseudomonas aeruginosa [5]) was 8 µg/mL and the MIC (Pseudomonas aeruginosa [6]) was 2 µg/mL. The Activity (Pseudomonas aeruginosa [7]) was “Active”, the MIC (Staphylococcus aureus) was 1 µg/mL and the MIC (Escherichia coli [8]) was at least 64 µg/mL. It also gave an MIC (Pseudomonas aeruginosa [9]) of 2 µg/mL, an MIC (Pseudomonas aeruginosa [10]) of 1 µg/mL and an MIC (Pseudomonas aeruginosa [11]) of 1 µg/mL. The MIC (Escherichia coli [12]) was 0.5 µg/mL, the MIC (Pseudomonas aeruginosa [13]) was 0.25 µg/mL and the MIC (Pseudomonas aeruginosa [14]) was under 1 µg/mL. For the same compound, the Selectivity ratio [15] was 8, the MIC (Pseudomonas aeruginosa [16]) was 1 µg/mL and the MIC (Pseudomonas aeruginosa [17]) was 4 µg/mL. The MIC (Pseudomonas aeruginosa [18]) was under 0.5 µg/mL, the MIC [19] was 2 µg/mL and the IC50 [20] was 54.7 µM. For the same compound, the MIC (Escherichia coli [21]) was at least 64 µg/mL, the MIC (Pseudomonas aeruginosa [22]) was 1 µg/mL and the MIC (Pseudomonas aeruginosa [23]) was under 0.5 µg/mL. The MIC (Pseudomonas aeruginosa [24]) was 8 µg/mL, the “fractional inhibitory concentration index (FICI)” value (Pseudomonas aeruginosa [25]) was 0.15 and the Activity (Pseudomonas aeruginosa [26]) was “Active”. The MIC (Pseudomonas aeruginosa [27]) was 0.25 µg/mL, the “fractional inhibitory concentration index (FICI)” value (Pseudomonas aeruginosa [28]) was 0.18 and the MIC (Pseudomonas aeruginosa [29]) was 4 µg/mL. For the same compound, the “fractional inhibitory concentration index (FICI)” value (Pseudomonas aeruginosa [30]) was over 2, the MIC (Pseudomonas aeruginosa [31]) was under 1 µg/mL and the hemolysis at 0.5 h, 1000 microg/ml [32] was under 2.5%. The Activity (Pseudomonas aeruginosa [33]) was “Dose-dependent effect”.
